The test system of data set [1] is CRL-2573. Nature of the data set: Inhibition of high glucose-induced collagen-4 secretion in rat CRL-2573 cells at 10 uM after 24 hrs by ELISA. Type of data set: functional, cell-based. Summed up:
(§1)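 Rat mesangial cells (CRL-2573) grown in DMEM with 5.6 mM D-glucose (pH 7.4), 20% FCS, penicillin/streptomycin, 10 mM HEPES. At 80% confluence, growth arrested in 0.5% FCS for 24 h. Pretreated 1 h with compound (1 or 10 μM), then high glucose 24 h. Supernatant analyte quantified by sandwich ELISA, normalized to total cell protein (BCA).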
A general note: ELISA stands for enzyme-linked immunosorbent assay.

Data set [2] has as its system CRL-2573. Description: Inhibition of high glucose-induced CCL2 secretion in rat CRL-2573 cells at 10 uM after 24 hrs by ELISA. Type of data set: functional, cell-based. A digest of the protocol: as §1
The subject of data set [3] is CRL-2573. Description: Inhibition of high glucose-induced IL-6 secretion in rat CRL-2573 cells at 10 uM after 24 hrs by ELISA. In kind it is functional, cell-based. Summed up:
as §1

A short description of data set [4]: Cytotoxicity in rat CRL-2573 cells at 10 uM after 24 hrs by trypan blue exclusion assay. In kind it is cell-based. The following applies: crl-2573, 24 h.
For data set [5], the system named is CRL-2573. Nature of the data set: Antioxidant activity against high glucose-induced intracellular ROS production in rat CRL-2573 cells assessed as carboxymethyl-H2-dichlorofluorescein diacetate conversion to 2',7'-dichlorofluorescein at 1 to 10 uM preincubated for 1 hr prior to high glucose challenge by flow cytometer. In kind it is functional, cell-based. A digest of the protocol: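 Rat mesangial cells cultured and growth-arrested as for secretion assays. Exposed to 5.6 mM (normal) or 25 mM (high) D-glucose for up to 24 h, with or without compound preincubation. Intracellular ROS then measured.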
(In flow cytometry, cells or beads pass a laser one at a time.)

Data set [6] relates to CRL-2573. Nature of the data set: Inhibition of high glucose-induced collagen-1 secretion in rat CRL-2573 cells at 10 uM after 24 hrs by ELISA. Type of data set: functional, cell-based. A digest of the protocol:
as §1

Another data set deals with RAW264.7. Nature of the data set: Inhibition of LPS-induced nitric oxide production in […] cells at 25 uM. Type of data set: functional, cell-based.
The test system of data set [7] is CRL-2573. Description: Antioxidant activity against high glucose-induced intracellular superoxide ion production in rat CRL-2573 cells at 1 to 10 uM measured every minute for 30 mins by lucigenin-enhanced chemiluminescence assay in presence of NADPH. In kind it is functional, cell-based. A digest of the protocol: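 Homogenates of cultured rat mesangial cells (100 μg/well) assayed by lucigenin-enhanced chemiluminescence. Dark-adapted lucigenin (5 μM) with or without NADPH (100 μM) added immediately before reading. Signal recorded every minute for 30 min.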

Calls of active or inactive are those of the source. The rule behind the calls is not given here. Where a SMILES comes first, the peptide text is derived from it.

As to `COC1CCC(=O)N1[C@@H]1C=C(COC(=O)c2ccc[nH]2)CO1` (some centres undefined), the inhibition entry with CRL-2573 [1], in the data set on CRL-2573 [2] and in the data set on CRL-2573 [3] was “Active” throughout.
As to `CC(C)C[C@@H]1NC(=O)CNC(=O)[C@H](C)NC(=O)[C@@H]2CCCN2C(=O)[C@@H]2CCCN2C(=O)[C@H](Cc2ccccc2)NC(=O)[C@H]([C@@H](C)O)NC(=O)[C@H](C)NC1=O` (HELM PEPTIDE1{A.G.L.A.T.F.P.P}$PEPTIDE1,PEPTIDE1,1:R1-8:R2$$$V2.0), the Activity entry in data set [4] is listed as “Non-toxic”. Also, the inhibition result in the data set on CRL-2573 [1], with CRL-2573 [2], in the data set with CRL-2573 [6] and in the data set with CRL-2573 [3] was “Active” each time. Besides, the result in the data set on CRL-2573 [5] and in the data set on CRL-2573 [7] was Active. Moreover, the inhibition entry in the data set with RAW264.7 was “inactive”.
With `CC(C)C[C@@H]1NC(=O)CNC(=O)[C@H](C(C)C)NC(=O)[C@@H]2CCCN2C(=O)[C@H](Cc2ccccc2)NC(=O)[C@H]([C@@H](C)O)NC(=O)[C@@H]2CCCN2C(=O)[C@H]([C@@H](C)O)NC1=O` (HELM PEPTIDE1{F.P.V.G.L.T.P.T}$PEPTIDE1,PEPTIDE1,1:R1-8:R2$$$V2.0), the inhibition result in the data set on CRL-2573 [1], with CRL-2573 [2] and in the data set on CRL-2573 [3] was “Active” in each case.

The values are drawn from ChEMBL document CHEMBL1811914, “Bioactive compounds from the aerial parts of Brachystemma calycinum and structural revision of an octacyclopeptide” (J Nat Prod, 2011).
